According to ChEMBL document CHEMBL1649081, “Arylpiperazines for management of benign prostatic hyperplasia: design, synthesis, quantitative structure-activity relationships, and pharmacokinetic studies” (J Med Chem, 2011):
“And” between values parts separate entries of the source, which are not always exact repeats. Identical values can stand only once. The source made the active and inactive calls. No cut-off for these calls is given here.

How the values were obtained:
[1] = (§1) […] in Sprague-Dawley rat model […] assessed as reduction in prostate weight at 10 mg/k, po administered daily for 21 days measured after 24 hrs post last dose; type: functional
In short: (§2)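 Adult mature Sprague-Dawley rats (n = 5) received an oral 10.0 mg/kg dose as a water/gum acacia suspension daily for 21 days. Controls received vehicle, and a reference antiandrogen served as positive control. At autopsy 24 h after the last dose, prostates were dissected and weighed.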

[2] = test system: Cancer cell lines; assay: as §1; type: functional; in short: as §2
[3] = biological target: Estrogen receptor beta (Homo sapiens) (UniProt Q92731); assay: Induction of ERbeta in human LNCAP cells at 10 umol relative to control; type: cell-based
Estrogen receptor beta (Homo sapiens), sequence (Q92731 whole entry): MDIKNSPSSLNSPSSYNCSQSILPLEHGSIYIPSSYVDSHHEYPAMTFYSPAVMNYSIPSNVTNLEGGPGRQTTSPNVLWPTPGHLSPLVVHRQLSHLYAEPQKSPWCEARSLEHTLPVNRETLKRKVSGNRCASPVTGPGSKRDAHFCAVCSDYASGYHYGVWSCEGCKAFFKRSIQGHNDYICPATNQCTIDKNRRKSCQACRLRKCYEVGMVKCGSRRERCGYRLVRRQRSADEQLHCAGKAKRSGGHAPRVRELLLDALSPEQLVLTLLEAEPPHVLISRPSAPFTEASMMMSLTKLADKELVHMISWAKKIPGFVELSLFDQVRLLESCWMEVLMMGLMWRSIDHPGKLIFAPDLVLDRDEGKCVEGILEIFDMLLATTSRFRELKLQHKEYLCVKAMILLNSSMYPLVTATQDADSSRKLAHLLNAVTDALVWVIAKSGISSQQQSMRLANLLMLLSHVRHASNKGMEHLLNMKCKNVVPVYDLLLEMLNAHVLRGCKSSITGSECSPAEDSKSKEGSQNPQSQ
In short: (§3)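 LNCaP cells were grown in RPMI-1640 with 10% FCS, penicillin and streptomycin on gelatin-coated plates to 80% confluence, then treated at 10.0 μmol for 24 h, with flutamide as comparator. Total RNA was extracted with Trireagent, and ER-α/ER-β mRNA was measured by real-time PCR. Results are fold change versus control, mean ± SE of three values.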

[4] = biological target: T1, Estrogen receptor (Homo sapiens) (UniProt P03372); assay: Induction of ERalpha in human LNCAP cells at 10 umol relative to control; type: cell-based; in short: as §3
T1 sequence (whole entry): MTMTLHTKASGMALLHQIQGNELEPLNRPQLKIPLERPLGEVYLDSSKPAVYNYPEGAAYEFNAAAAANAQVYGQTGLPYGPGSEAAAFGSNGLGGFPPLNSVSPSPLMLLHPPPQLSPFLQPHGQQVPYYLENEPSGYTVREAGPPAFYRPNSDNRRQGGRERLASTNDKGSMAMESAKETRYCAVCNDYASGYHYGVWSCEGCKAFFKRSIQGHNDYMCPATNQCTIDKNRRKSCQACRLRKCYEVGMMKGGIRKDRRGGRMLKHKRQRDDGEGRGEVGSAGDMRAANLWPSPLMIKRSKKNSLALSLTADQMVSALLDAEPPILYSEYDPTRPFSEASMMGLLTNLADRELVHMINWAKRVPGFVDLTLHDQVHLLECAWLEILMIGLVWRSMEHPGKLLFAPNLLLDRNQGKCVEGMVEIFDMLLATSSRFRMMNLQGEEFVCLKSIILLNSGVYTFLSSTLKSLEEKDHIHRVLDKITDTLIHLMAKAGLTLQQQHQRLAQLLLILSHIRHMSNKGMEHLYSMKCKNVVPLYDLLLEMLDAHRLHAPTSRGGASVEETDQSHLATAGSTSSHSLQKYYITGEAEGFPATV

[5] = test system: LNCaP; assay: Anticancer activity against human LNCAP cells assessed as change in PSA gene expression at 10 umol after 48 hrs by RT-PCR analysis; type: functional
In short: (§4)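 LNCaP cells (androgen-dependent human prostate cancer) were grown in RPMI-1640 with 10% FCS, 100 units/mL penicillin G and 100 μg/mL streptomycin on gelatin-coated plates. They were treated at 10 μmol for 48 h, with flutamide as positive control. PSA is reported as fold change relative to untreated control.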

[6] = test system: LNCaP; assay: Anticancer activity against human LNCAP cells assessed as change in PSA gene expression at 10 umol after 48 hrs by RT-PCR analysis relative to control; type: functional; in short: as §4
[7] = Cmax in Sprague-Dawley rat prostate gland at 10 mg/kg, po administered as single dose after 1 hr; type: ADME, organism-based; design: dose 10 mg/kg, route oral
In short: (§5)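 Male Sprague-Dawley rats were fasted overnight (12-16 h) and given a single oral 10 mg/kg dose, n = 3 per time point. Animals were killed at intervals up to 24 h and serum, prostate and hypothalamus collected; hypothalamus was pooled from three rats. Analysis was by HPLC (0.01 M sodium acetate pH 6.0/acetonitrile 30:70; LLOQ 10 ng/mL), with noncompartmental parameters.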

[8] = Tmax in Sprague-Dawley rat prostate gland at 10 mg/kg, po administered as single dose after 1 hr; type: ADME, organism-based; design: dose 10 mg/kg, route oral; in short: as §5
[9] = Cmax in Sprague-Dawley rat hypothalamus at 10 mg/kg, po administered as single dose after 2 hrs; type: ADME, organism-based; design: dose 10 mg/kg, route oral; in short: as §5
[10] = test system: Serum; assay: AUC (0 to t) in Sprague-Dawley rat serum at 10 mg/kg, po administered as single dose; type: ADME, organism-based; design: dose 10 mg/kg, route oral; settings: in vivo; in short: as §5
[11] = Cmax in Sprague-Dawley rat serum at 10 mg/kg, po administered as single dose after 1 hr; type: ADME, organism-based; design: dose 10 mg/kg, route oral; in short: as §5
[12] = Mean residence time in Sprague-Dawley rat prostate gland at 10 mg/kg, po administered as single dose; type: ADME, organism-based; design: dose 10 mg/kg, route oral; in short: as §5
[13] = Tmax in Sprague-Dawley rat hypothalamus at 10 mg/kg, po administered as single dose after 2 hrs; type: ADME, organism-based; design: dose 10 mg/kg, route oral; in short: as §5
[14] = Cmax in Sprague-Dawley rat serum at 10 mg/kg, po administered as single dose after 2 hrs; type: ADME, organism-based; design: dose 10 mg/kg, route oral; in short: as §5
[15] = test system: Hypothalamus; assay: AUC (0 to t) in Sprague-Dawley rat hypothalamus at 10 mg/kg, po administered as single dose; type: ADME, organism-based; design: dose 10 mg/kg, route oral; settings: in vivo; in short: as §5
[16] = AUC (0 to t) in Sprague-Dawley rat prostate gland at 10 mg/kg, po administered as single dose; type: ADME, organism-based; design: dose 10 mg/kg, route oral; settings: in vivo; in short: as §5
[17] = Mean residence time in Sprague-Dawley rat hypothalamus at 10 mg/kg, po administered as single dose; type: ADME, organism-based; design: dose 10 mg/kg, route oral; in short: as §5
[18] = biological target: Estrogen receptor beta (Homo sapiens) (UniProt Q92731); assay: Induction of ERbeta in human prostate cells at 10 umol relative to control; type: cell-based
In short: (§6)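 ER-α and ER-β mRNA were measured by real-time PCR in two cell types: primary BPH-derived human stromal cells (passages 4-6; DMEM/Ham's F-12, 10% FCS) and LNCaP cells (RPMI-1640, 10% FCS, gelatin-coated). Cells at 80% confluence were treated with 10.0 μmol for 24 h, then total RNA was extracted. Results are fold change versus control, mean ± SE of three values.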

[19] = biological target: T1, Estrogen receptor (Homo sapiens); assay: Induction of ERalpha in human prostate cells at 10 umol relative to control; type: cell-based; in short: as §6
[20] = Ratio of drug level in serum to prostate in Sprague-Dawley rat at 10 mg/kg, po administered as single dos; type: ADME, organism-based, Prostate gland; design: dose 10 mg/kg, route oral; settings: in vivo; in short: as §5
[21] = Tmax in Sprague-Dawley rat serum at 10 mg/kg, po administered as single dose after 1 hr; type: ADME, organism-based; design: dose 10 mg/kg, route oral; in short: as §5
[22] = Mean residence time in Sprague-Dawley rat serum at 10 mg/kg, po administered as single dose; type: ADME, organism-based; design: dose 10 mg/kg, route oral; in short: as §5
[23] = Tmax in Sprague-Dawley rat prostate gland at 10 mg/kg, po administered as single dose after 2 hrs; type: ADME, organism-based; design: dose 10 mg/kg, route oral; in short: as §5
[24] = Tmax in Sprague-Dawley rat serum at 10 mg/kg, po administered as single dose after 2 hrs; type: ADME, organism-based; design: dose 10 mg/kg, route oral; in short: as §5
[25] = Tmax in Sprague-Dawley rat hypothalamus at 10 mg/kg, po administered as single dose after 1 hr; type: ADME, organism-based; design: dose 10 mg/kg, route oral; in short: as §5
[26] = test system: Serum; assay: Clearance in Sprague-Dawley rat serum at 10 mg/kg, po administered as single dose; type: ADME, organism-based; design: dose 10 mg/kg, route oral; settings: in vivo; in short: as §5
[27] = Ratio of drug level in hypothalamus to prostate in Sprague-Dawley rat at 10 mg/kg, po administered as single dos; type: ADME, organism-based; design: dose 10 mg/kg, route oral; settings: in vivo; in short: as §5
[28] = Cmax in Sprague-Dawley rat hypothalamus at 10 mg/kg, po administered as single dose after 1 hr; type: ADME, organism-based; design: dose 10 mg/kg, route oral; in short: as §5
[29] = Cmax in Sprague-Dawley rat prostate gland at 10 mg/kg, po administered as single dose after 2 hrs; type: ADME, organism-based; design: dose 10 mg/kg, route oral; in short: as §5

## O=C(c1ccccc1)N1CCN(c2cccc(C(F)(F)F)c2)CC1
[1]
  inhibition (INH): 15%

## O=[N+]([O-])c1ccc(N2CCN(c3ncccn3)CC2)c(C(F)(F)F)c1
[1]
  inhibition (INH): 15% and 24%

## O=[N+]([O-])c1ccc(N2CCN(c3ccccn3)CC2)cc1
[1]
  inhibition (INH): 15% and 24%

## O=[N+]([O-])c1cc(C(F)(F)F)ccc1N1CCN(c2ncccn2)CC1
[1]
  inhibition (INH): 15% and 24%

## O=C(c1ccc(C(F)(F)F)cc1)N1CCN(c2cccc(Cl)c2)CC1
[1]
  inhibition (INH): 10%

## O=C(c1ccccc1)N1CCN(c2ncccn2)CC1
[1]
  inhibition (INH): 10%

## O=C(c1ccccc1)N1CCN(c2ccccn2)CC1
[1]
  inhibition (INH): 10%

## O=[N+]([O-])c1ccc(CN2CCN(c3ncccn3)CC2)cc1
[1]
  inhibition (INH): 15% and 24%

## O=[N+]([O-])c1ccccc1N1CCN(c2cccc(C(F)(F)F)c2)CC1
[2]
  Activity: inactive

## O=[N+]([O-])c1cc(C(F)(F)F)ccc1N1CCN(c2cccc(Cl)c2)CC1
[1]
  inhibition (INH): 15%

## O=C(c1ccc(C(F)(F)F)cc1)N1CCN(c2cccc(C(F)(F)F)c2)CC1
[1]
  inhibition (INH): 15%

## O=[N+]([O-])c1cc(C(F)(F)F)ccc1N1CCN(c2ccccn2)CC1
[1]
  inhibition (INH): 15%

## O=[N+]([O-])c1ccccc1N1CCN(c2ccccn2)CC1
[1]
  inhibition (INH): 15%

## O=C(c1ccccc1[N+](=O)[O-])N1CCN(c2ccccn2)CC1
[1]
  inhibition (INH): 15%

## O=C(c1ccc(C(F)(F)F)cc1)N1CCN(c2ccccn2)CC1
[1]
  inhibition (INH): 15%

## O=[N+]([O-])c1ccccc1N1CCN(c2cccc(Cl)c2)CC1
[2]
  Activity: inactive

## O=[N+]([O-])c1ccc(N2CCN(c3ccc(F)cc3)CC2)c(C(F)(F)F)c1
[1]
  inhibition (INH): 15% and 24%

## O=C(c1ccccc1[N+](=O)[O-])N1CCN(c2cccc(C(F)(F)F)c2)CC1
[1]
  inhibition (INH): 15%

## CC(C)C(=O)Nc1ccc([N+](=O)[O-])c(C(F)(F)F)c1 [FLUTAMIDE]
[3]
  fold change (FC): 14
[4]
  fold change (FC): 11
[5]
  inhibition (INH): 99%
[6]
  fold change (FC): 0.01

## O=[N+]([O-])c1ccc(CN2CCN(c3ccccn3)CC2)cc1
[1]
  inhibition (INH): 15%

## O=[N+]([O-])c1ccc(CN2CCN(c3cccc(Cl)c3)CC2)cc1
[1]
  inhibition (INH): 15%

## O=[N+]([O-])c1ccc(CN2CCN(c3cccc(C(F)(F)F)c3)CC2)cc1
[1]
  inhibition (INH): 15%

## O=C(c1ccccc1)N1CCN(c2cccc(Cl)c2)CC1
[1]
  inhibition (INH): 10%

## O=[N+]([O-])c1ccc(N2CCN(c3cccc(Cl)c3)CC2)c(C(F)(F)F)c1
[1]
  inhibition (INH): 15% and 24%

## O=[N+]([O-])c1cc(C(F)(F)F)ccc1N1CCN(c2ccc(F)cc2)CC1
[1]
  inhibition (INH): 15%

## O=[N+]([O-])c1ccc(N2CCN(c3cccc(C(F)(F)F)c3)CC2)c(C(F)(F)F)c1
[7]
  Cmax: 442 ng/g
[8]
  Tmax: 1.5 h
[9]
  Cmax: 124 ng/g
[10]
  AUC: 712 ng·h/mL
[3]
  fold change (FC): 16
[11]
  Cmax: 106 ng/mL
[4]
  fold change (FC): 11
[1]
  inhibition (INH): 15% and 24%
[12]
  MRT: 11 h
[13]
  Tmax: 2 h
[14]
  Cmax: 139 ng/mL
[15]
  AUC: 2000 ng·h/g
[16]
  AUC: 5650 ng·h/g
[17]
  MRT: 11.6 h
[18]
  fold change (FC): 6
[19]
  fold change (FC): 3
[20]
  Ratio: 0.13
[21]
  Tmax: 0.5 h
[5]
  inhibition (INH): 90%
[22]
  MRT: 6.97 h
[6]
  fold change (FC): 0.106
[23]
  Tmax: 6 h
[24]
  Tmax: 2 h
[25]
  Tmax: 1 h
[26]
  CL: 0.17 mL/min/kg
[27]
  Ratio: 0.35
[28]
  Cmax: 99.5 ng/g
[29]
  Cmax: 365 ng/g

## O=[N+]([O-])c1ccc(N2CCN(c3ccccn3)CC2)c(C(F)(F)F)c1
[1]
  inhibition (INH): 15% and 24%

## O=[N+]([O-])c1cc(C(F)(F)F)ccc1N1CCN(c2cccc(C(F)(F)F)c2)CC1
[1]
  inhibition (INH): 15% and 24%
